Laboratory results: ChEMBL document CHEMBL2203022, “Design, synthesis and antimicrobial evaluation of novel 1-benzyl 2-butyl-4-chloroimidazole embodied 4-azafluorenones via molecular hybridization approach” (2012)

How the values were obtained:
Assay type in all cases: functional
[1] = system: Bacillus subtilis; assay: Antibacterial activity against Bacillus subtilis MTCC 121 at 10 ug per disk after 24 hrs by disc diffusion method; settings: for zone of inhibition at 10 µg/disc: MTCC 121, 24 h, read-out: DIZ
Procedure, shortened: (§1)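 Standard 0.5 McFarland inoculum spread evenly over nutrient agar plates with a sterile L-shaped glass spreader. Plates incubated 24 h at 37 °C. Gentamicin as reference standard. Read-out: zone of inhibition in mm, measured in triplicate and compared with control and standard.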

[2] = system: Aspergillus flavus; assay: Antifungal activity against Aspergillus flavus MTCC 8188 at 10 ug per disk after 2 to 3 days by disc diffusion method; settings: for zone of inhibition at 10 µg/disc: read-out: DIZ
Procedure, shortened: (§2)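 Fungal inoculum: a loopful of each strain suspended in saline, spread evenly on yeast extract potato dextrose agar with a sterile glass spreader. Sterile 5 mm discs loaded with test compound in DMSO placed on the agar. Plates incubated 2–3 days at room temperature. Nystatin as reference standard. Zones of inhibition measured and compared with control and standard.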

[3] = system: Escherichia coli; assay: Antibacterial activity against Escherichia coli MTCC 1573 at 10 ug per disk after 24 hrs by disc diffusion method; settings: MTCC 1573, 24 h, read-out: DIZ; procedure, shortened: as §1
[4] = system: Staphylococcus aureus; assay: Antibacterial activity against Staphylococcus aureus MTCC 1430 at 10 ug per disk after 24 hrs by disc diffusion method; settings: MTCC 1430, 24 h, read-out: DIZ; procedure, shortened: as §1
[5] = system: Pseudomonas aeruginosa; assay: Antibacterial activity against Pseudomonas aeruginosa MTCC 2453 at 10 ug per disk after 24 hrs by disc diffusion method; settings: MTCC 2453, 24 h, read-out: DIZ; procedure, shortened: as §1
[6] = system: Klebsiella pneumoniae; assay: Antibacterial activity against Klebsiella pneumoniae MTCC 618 at 10 ug per disk after 24 hrs by disc diffusion method; settings: for zone of inhibition at 10 µg/disc: MTCC 618, 24 h, read-out: DIZ; procedure, shortened: as §1
[7] = system: Candida albicans; assay: Antifungal activity against Candida albicans MTCC 7253 at 10 ug per disk after 2 to 3 days by disc diffusion method; settings: read-out: DIZ; procedure, shortened: as §2

Compound: CCCCc1nc(Cl)c(-c2cc(-c3cc(OC)c(OC)c(OC)c3)nc3c2C(=O)c2ccccc2-3)n1Cc1ccccc1
- zone of inhibition at 10 µg/disc [1]: 9 mm
- zone of inhibition at 10 µg/disc [2]: 6 mm
- zone of inhibition at 10 µg/disc [3]: 9 mm
- zone of inhibition at 10 µg/disc [4]: 12 mm
- zone of inhibition at 10 µg/disc [5]: 7 mm
- zone of inhibition at 10 µg/disc [6]: 11 mm
- zone of inhibition at 10 µg/disc [7]: 10 mm

Compound: GENTAMICIN
- inhibition zone (IZ) [1]: 14 mm
- inhibition zone (IZ) [6]: 19 mm

Compound: NYSTATIN
- inhibition zone (IZ) [2]: 9 mm

Compound: CCCCc1nc(Cl)c(-c2cc(-c3ccco3)nc3c2C(=O)c2ccccc2-3)n1Cc1ccccc1
- zone of inhibition at 10 µg/disc [1]: 8 mm
- zone of inhibition at 10 µg/disc [2]: 10 mm
- zone of inhibition at 10 µg/disc [3]: 8 mm
- zone of inhibition at 10 µg/disc [4]: 15 mm
- zone of inhibition at 10 µg/disc [5]: 14 mm
- zone of inhibition at 10 µg/disc [6]: 15 mm
- zone of inhibition at 10 µg/disc [7]: 13 mm

Compound: CCCCc1nc(Cl)c(-c2cc(-c3ccc(Br)s3)nc3c2C(=O)c2ccccc2-3)n1Cc1ccccc1
- zone of inhibition at 10 µg/disc [1]: 9 mm
- zone of inhibition at 10 µg/disc [2]: 7 mm
- zone of inhibition at 10 µg/disc [3]: 8 mm
- zone of inhibition at 10 µg/disc [4]: 12 mm
- zone of inhibition at 10 µg/disc [5]: 13 mm
- zone of inhibition at 10 µg/disc [6]: 12 mm
- zone of inhibition at 10 µg/disc [7]: 9 mm

Compound: CCCCc1nc(Cl)c(-c2cc(-c3ccc(C)cc3)nc3c2C(=O)c2ccccc2-3)n1Cc1ccccc1
- zone of inhibition at 10 µg/disc [1]: 8 mm
- zone of inhibition at 10 µg/disc [2]: 7 mm
- zone of inhibition at 10 µg/disc [3]: 9 mm
- zone of inhibition at 10 µg/disc [4]: 10 mm
- zone of inhibition at 10 µg/disc [5]: 8 mm
- zone of inhibition at 10 µg/disc [6]: 11 mm
- zone of inhibition at 10 µg/disc [7]: 10 mm

Compound: CCCCc1nc(Cl)c(-c2cc(-c3ccc4sc5ccccc5c4c3)nc3c2C(=O)c2ccccc2-3)n1Cc1ccccc1
- zone of inhibition at 10 µg/disc [1]: 9 mm
- zone of inhibition at 10 µg/disc [2]: 10 mm
- zone of inhibition at 10 µg/disc [3]: 8 mm
- zone of inhibition at 10 µg/disc [4]: 12 mm
- zone of inhibition at 10 µg/disc [5]: 7 mm
- zone of inhibition at 10 µg/disc [6]: 11 mm
- zone of inhibition at 10 µg/disc [7]: 14 mm

Compound: CCCCc1nc(Cl)c(-c2cc(-c3ccccc3)nc3c2C(=O)c2ccccc2-3)n1Cc1ccccc1
- zone of inhibition at 10 µg/disc [1]: 8 mm
- zone of inhibition at 10 µg/disc [2]: 8 mm
- zone of inhibition at 10 µg/disc [3]: 9 mm
- zone of inhibition at 10 µg/disc [4]: 12 mm
- zone of inhibition at 10 µg/disc [5]: 10 mm
- zone of inhibition at 10 µg/disc [6]: 11 mm
- zone of inhibition at 10 µg/disc [7]: 10 mm

Compound: CCCCc1nc(Cl)c(-c2cc(-c3ccc([N+](=O)[O-])cc3)nc3c2C(=O)c2ccccc2-3)n1Cc1ccccc1
- zone of inhibition at 10 µg/disc [1]: 10 mm
- zone of inhibition at 10 µg/disc [2]: 6 mm
- zone of inhibition at 10 µg/disc [3]: 8 mm
- zone of inhibition at 10 µg/disc [4]: 10 mm
- zone of inhibition at 10 µg/disc [5]: 10 mm
- zone of inhibition at 10 µg/disc [6]: 10 mm
- zone of inhibition at 10 µg/disc [7]: 11 mm

Compound: CCCCc1nc(Cl)c(-c2cc(-c3ccc4ccccc4c3)nc3c2C(=O)c2ccccc2-3)n1Cc1ccccc1
- zone of inhibition at 10 µg/disc [1]: 9 mm
- zone of inhibition at 10 µg/disc [2]: 6 mm
- zone of inhibition at 10 µg/disc [3]: 8 mm
- zone of inhibition at 10 µg/disc [4]: 12 mm
- zone of inhibition at 10 µg/disc [5]: 13 mm
- zone of inhibition at 10 µg/disc [6]: 12 mm
- zone of inhibition at 10 µg/disc [7]: 10 mm

Compound: CCCCc1nc(Cl)c(-c2cc(-c3cn(S(=O)(=O)c4ccc(C)cc4)c4ccccc34)nc3c2C(=O)c2ccccc2-3)n1Cc1ccccc1
- zone of inhibition at 10 µg/disc [1]: 7 mm
- zone of inhibition at 10 µg/disc [2]: 11 mm
- zone of inhibition at 10 µg/disc [3]: 8 mm
- zone of inhibition at 10 µg/disc [4]: 10 mm
- zone of inhibition at 10 µg/disc [5]: 7 mm
- zone of inhibition at 10 µg/disc [6]: 12 mm
- zone of inhibition at 10 µg/disc [7]: 13 mm

Compound: CCCCc1nc(Cl)c(-c2cc(-c3ccc4oc5ccccc5c4c3)nc3c2C(=O)c2ccccc2-3)n1Cc1ccccc1
- zone of inhibition at 10 µg/disc [1]: 9 mm
- zone of inhibition at 10 µg/disc [2]: 7 mm
- zone of inhibition at 10 µg/disc [3]: 9 mm
- zone of inhibition at 10 µg/disc [4]: 11 mm
- zone of inhibition at 10 µg/disc [5]: 13 mm
- zone of inhibition at 10 µg/disc [6]: 13 mm
- zone of inhibition at 10 µg/disc [7]: 10 mm

Compound: CCCCc1nc(Cl)c(-c2cc(-c3cccc4ccccc34)nc3c2C(=O)c2ccccc2-3)n1Cc1ccccc1
- zone of inhibition at 10 µg/disc [1]: 10 mm
- zone of inhibition at 10 µg/disc [2]: 5 mm
- zone of inhibition at 10 µg/disc [3]: 9 mm
- zone of inhibition at 10 µg/disc [4]: 12 mm
- zone of inhibition at 10 µg/disc [5]: 6 mm
- zone of inhibition at 10 µg/disc [6]: 12 mm
- zone of inhibition at 10 µg/disc [7]: 12 mm

Compound: CCCCc1nc(Cl)c(-c2cc(-c3cccc(Br)n3)nc3c2C(=O)c2ccccc2-3)n1Cc1ccccc1
- zone of inhibition at 10 µg/disc [1]: 8 mm
- zone of inhibition at 10 µg/disc [2]: 9 mm
- zone of inhibition at 10 µg/disc [3]: 9 mm
- zone of inhibition at 10 µg/disc [4]: 12 mm
- zone of inhibition at 10 µg/disc [5]: 12 mm
- zone of inhibition at 10 µg/disc [6]: 9 mm
- zone of inhibition at 10 µg/disc [7]: 11 mm

Compound: CCCCc1nc(Cl)c(-c2cc(-c3ccc(Br)cc3)nc3c2C(=O)c2ccccc2-3)n1Cc1ccccc1
- zone of inhibition at 10 µg/disc [1]: 9 mm
- zone of inhibition at 10 µg/disc [2]: 7 mm
- zone of inhibition at 10 µg/disc [3]: 9 mm
- zone of inhibition at 10 µg/disc [4]: 12 mm
- zone of inhibition at 10 µg/disc [5]: 6 mm
- zone of inhibition at 10 µg/disc [6]: 12 mm
- zone of inhibition at 10 µg/disc [7]: 10 mm

Compound: CCCCc1nc(Cl)c(-c2cc(-c3cccs3)nc3c2C(=O)c2ccccc2-3)n1Cc1ccccc1
- zone of inhibition at 10 µg/disc [1]: 10 mm
- zone of inhibition at 10 µg/disc [2]: 5 mm
- zone of inhibition at 10 µg/disc [3]: 9 mm
- zone of inhibition at 10 µg/disc [4]: 10 mm
- zone of inhibition at 10 µg/disc [5]: 11 mm
- zone of inhibition at 10 µg/disc [6]: 10 mm
- zone of inhibition at 10 µg/disc [7]: 10 mm

Compound: CCCCc1nc(Cl)c(-c2cc(-c3ccc(OC)cc3)nc3c2C(=O)c2ccccc2-3)n1Cc1ccccc1
- zone of inhibition at 10 µg/disc [1]: 9 mm
- zone of inhibition at 10 µg/disc [2]: 6 mm
- zone of inhibition at 10 µg/disc [3]: 8 mm
- zone of inhibition at 10 µg/disc [4]: 10 mm
- zone of inhibition at 10 µg/disc [5]: 9 mm
- zone of inhibition at 10 µg/disc [6]: 11 mm
- zone of inhibition at 10 µg/disc [7]: 12 mm
